Laboratory results from ChEMBL document CHEMBL3286338, “SAR studies on hydropentalene derivatives--Important core units of biologically active tetramic acid macrolactams and ptychanolides” (Bioorg Med Chem, 2014).
Activity calls are given as the source filed them. The calls are words filed in the database; no cut-off is given here.

Tests used:
L929 [1] = experiment: Antiproliferative activity against mouse L929 cells by MTT assay; format: functional, cell-based
In short: (§1)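 Cells kept in supplier-recommended media at 37 °C, 10% CO2. Serial dilutions added to a cell suspension (50,000 per mL) and incubated 5 d alongside blank and solvent controls. MTT then added to 0.5 mg mL^-1 final for 2 h, and formazan precipitate collected by centrifugation. Run as two parallel experiments; activity taken as mean relative to controls set at 100%.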

[2] = Antiproliferative activity against human KB-3-1 cells by MTT assay; format: functional, cell-based; in short: as §1
L929 [3] = experiment: Effect on microtubule polymerization in mouse L929 cells at 0.6 ug/ml by impedance profiling; format: cell-based
In short: (§2)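 L-929 cell cultures incubated with compound while impedance was recorded over time. The time-dependent impedance curves served as a mode-of-action fingerprint and were compared statistically, by cluster analysis, against curves from a set of reference compounds. Controls received methanol.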

L929 [4] = experiment: Effect on spindle formation in mouse L929 cells at 0.6 ug/ml by impedance profiling; format: cell-based; in short: as §2
[5] = Cytotoxicity against Potorous tridactylus PtK2 cells by MTT assay; format: functional, cell-based; in short: as §1
PtK2 [6] = experiment: Effect on microtubular network in Potorous tridactylus PtK2 cells at 4 ug/ml for overnight incubation by DAPI staining analysis; format: functional, cell-based
In short: (§3)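 PtK2 cells on glass coverslips incubated overnight with compound or with methanol only. For alpha-tubulin staining, fixed in cold (-20 °C) MeOH/acetone (1:1) for 10 min, then probed with primary antibody. DNA counterstained. Microtubular network, mitotic spindles and chromosome distribution assessed by fluorescence microscopy.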

PtK2 [7] = experiment: Effect on mitotic spindle in Potorous tridactylus PtK2 cells at 4 ug/ml for overnight incubation by DAPI staining analysis; format: functional, cell-based; in short: as §3
PtK2 [8] = experiment: Effect on chromosme distribution in Potorous tridactylus PtK2 cells at 4 ug/ml for overnight incubation by DAPI staining analysis; format: functional, cell-based; in short: as §3
Tubulin (Sus scrofa) = Tubulin (Sus scrofa) (UniProt P02554+P02550); experiment: Inhibition of porcine tubulin polymerization at 500 ug/ml by fluorescence analysis; format: protein assay
In short: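 Porcine tubulin (kit master mix with buffer, glycerol and GTP) mixed with compound at a 5:50 volume ratio. Placed at once in a fluorimeter at 37 °C. Polymerization followed by incorporation of a fluorescent reporter, read at 460 nm (excitation 340 nm) for about 1 h. Methanol and nocodazole served as controls.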

PtK2 [9] = experiment: Effect on F-actin cytoskeleton in Potorous tridactylus PtK2 cells at 2 ug/ml for overnight incubation by DAPI staining analysis; format: cell-based
In short: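 PtK2 cells grown on glass coverslips and exposed to compound overnight, with methanol-only controls. Fixed in 3.7% formalin for 10 min, permeabilized with 0.1% Triton X-100 for 5 min, then stained with Alexa Fluor 488 phalloidin (1:100) for 1 h. F-actin (green) and DNA (blue) examined by fluorescence microscopy.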

Homo sapiens = species: Homo sapiens; experiment: Induction of actin polymerization (unknown origin) at 28 ug/ml after 20 mins by fluorescence analysis
In short: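 Pyrene-labelled muscle actin used, with pyrene fluorescence reporting polymerization state. Baseline read 3 min, then compound or methanol added and read a further 20 min. Polymerization then started with 10X actin polymerization buffer and read for 1 h.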

Chain of Tubulin (Sus scrofa) (P02550 whole entry, looked up): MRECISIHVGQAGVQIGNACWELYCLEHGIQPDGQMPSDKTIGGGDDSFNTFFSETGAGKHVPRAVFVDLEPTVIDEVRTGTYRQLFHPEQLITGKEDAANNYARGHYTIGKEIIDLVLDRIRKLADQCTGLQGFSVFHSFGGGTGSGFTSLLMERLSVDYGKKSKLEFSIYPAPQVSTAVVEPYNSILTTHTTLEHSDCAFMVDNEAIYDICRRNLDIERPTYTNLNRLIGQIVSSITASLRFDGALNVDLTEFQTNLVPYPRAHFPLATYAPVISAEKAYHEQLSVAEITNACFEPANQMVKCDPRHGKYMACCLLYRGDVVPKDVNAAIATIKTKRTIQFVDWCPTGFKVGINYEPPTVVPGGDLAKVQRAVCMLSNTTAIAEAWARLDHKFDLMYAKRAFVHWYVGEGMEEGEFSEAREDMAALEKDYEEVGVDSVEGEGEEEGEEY
Chain of Tubulin (Sus scrofa) (P02554 whole entry, looked up): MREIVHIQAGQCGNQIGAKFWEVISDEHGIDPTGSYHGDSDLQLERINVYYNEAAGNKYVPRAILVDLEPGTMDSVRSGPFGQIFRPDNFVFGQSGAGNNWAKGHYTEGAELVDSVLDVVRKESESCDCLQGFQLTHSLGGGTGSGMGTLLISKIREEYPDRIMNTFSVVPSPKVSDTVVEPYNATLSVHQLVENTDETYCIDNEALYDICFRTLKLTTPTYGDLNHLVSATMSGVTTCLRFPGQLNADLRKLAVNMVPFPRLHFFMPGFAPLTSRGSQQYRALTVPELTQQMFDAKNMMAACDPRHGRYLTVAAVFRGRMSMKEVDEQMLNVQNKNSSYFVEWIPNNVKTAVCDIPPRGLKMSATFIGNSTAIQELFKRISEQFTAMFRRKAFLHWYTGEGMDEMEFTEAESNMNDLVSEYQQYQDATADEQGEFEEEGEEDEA

inhibition (Tubulin (Sus scrofa)): Active | Activity (Homo sapiens): Active
SMILES: C#CC(=O)O[C@H]1C[C@@H]2CC3(C[C@@H]2C1)OCC(C)(C)CO3
IC50 (L929 [1]): 2.2 µM | IC50 [2]: 21.6 µM | Activity (L929 [3]): Active | Activity (L929 [4]): Active | IC50 [5]: 3 µM | Activity (PtK2 [6]): Active | Activity (PtK2 [7]): Active | Activity (PtK2 [8]): Active | Activity (PtK2 [9]): Active
